The text below walks through data of PubChem BioAssay.

The nature of test [1]: inhibitors of TNFa-induced NFkB p65 translocation, primary screen, imaging, HUVEC, MLSMR starter and 10KST1 sets (AID 438;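 active = inhibition above 20% together with a positive visual image hit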;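 also: compound added about 3h40 before a 20 min TNFalpha stimulation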;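 as to inhibition: signal is the nuclear over cytoplasmic p65 intensity ratio per well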). To be noted: HUVEC TNFa-induced p65 nuclear translocation; cell count: measured here: nuclei count (cytotoxicity indicator), at 2.08 µM; inhibition: at 2 µM, stronger effect = higher value, 0% TNFa-plus-vehicle, 100% no-TNFa wells.
The nature of test [2]: inhibitors of mutant huntingtin aggregation, primary screen, imaging, exon1htt(103Q)mCFP cells, high-content imaging (AID 483;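 active = visual image review flags a hit and inhibition of aggregation exceeds 20%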;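 also: compound exposure lasted 3 days before fixation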;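 as to nuclei count: percent of the per-plate median nuclei count of sample wells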). To be noted: exon1htt(103Q)mCFP cell line, aggregate imaging, at 2 µM; inhibition of aggregation: stronger effect = higher value; nuclei count: measured here: cell count, toxicity.
Test [3] is described as follows: inhibitors of E-selectin induction by TNFa, primary screen, imaging, HUVEC, immunofluorescence, MLSMR starter and 10KST1 sets (AID 487;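 active = visually confirmed hit in the image check and inhibition above 20%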;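 as to inhibition: signal is fraction of cell area covered by stained E-selectin grains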;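 as to nuclei count: 100% = median nuclei count of all wells on the same plate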). To be noted: HUVEC TNFalpha-induced E-selectin immunofluorescence imaging, at 2 µM; inhibition: stronger effect = higher value; nuclei count: measured here: cell number, toxicity.
The target of test [4] is Voltage-gated potassium channel subunit beta-2 (Rattus norvegicus) (UniProt P62483). The test can be described thus: KvBeta enzyme negative modulators, primary screen, biochemical, NADPH fluorescence (AID 622;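 active = fluorescence slope higher than the sample average by over 3 SD, cut at about -0.22 in these data, passing the limit was not always enough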;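 also: slope of raw intensity against log time taken from 70 to 1610 s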). To be noted: recombinant KvBeta, 4-cyanobenzaldehyde reduction, at 10 µM, stronger effect = higher value.
The target is the same in test [5]. The test can be described thus: KvBeta positive modulators, primary screen, biochemical, NADPH fluorescence (AID 623;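 active = NADPH fluorescence slope more negative than the mean of all samples by about 3 SD, 99.7% confidence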;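 also: fluorescence intensity change per second fitted from 20 to 320 s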). To be noted: Recombinant KvBeta, NADPH fluorescence decrease slope, 10 min; at 10 µM; stronger effect = lower value.
Test [6] concerns the target Muscarinic acetylcholine receptor M4 (Homo sapiens) (UniProt P08173). Put plainly: compounds altering M4/GIRK thallium flux, either direction, primary screen, M4 allosteric agonist project, cell-based, HEK293 M4/GIRK, BTC-AM (AID 625;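 active = fluorescence slope after compound addition differing from the mean of all tested samples at 99.7% confidence, mostly higher but some lower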;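 also: thallium influx through GIRK channels coupled to M4 in HEK293 cells with BTC-AM dye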). Conditions: at 10 µM, actives lie on both sides. A digest of the protocol: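 System: HEK293 cells with M4 receptor and GIRK channels | Incubation: Cells overnight at 37 °C, BTC-AM loading 1 h, reads 2 min total | Technique: Kinetic BTC-AM fluorescence sampled at 1 Hz, 10 s pre-addition baseline | Measure: Post-addition slope, 15–24 s, of baseline-normalized fluorescence | Control set: Carbachol positive, DMSO negative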

Test [7] is described as follows: inhibitors of Sendai virus-induced IRF3 signaling, primary screen, TLR/RLR signaling modifier project, cell-based, Sendai virus stimulus, luciferase, 10K MLSCN set (AID 602276).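 Also: firefly luciferase from ISG56 promoter only with Renilla not read in this screen; 0% = Sendai virus plus DMSO and 100% = medium plus DMSO without virus.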 To be noted: HEK293 RL24 IRF3 luciferase reporter, at 10 µM, stronger effect = higher value.
A short description of test [8]: inhibitors of poly I:C-induced TLR3 signaling, primary screen, cell-based, poly I:C stimulus, luciferase, 10K MLSCN set (AID 602277;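 active = inhibition of the reporter signal at or above 50%; inactive = inhibition below 50%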). To be noted: HEK293-TLR3 RL24 IRF3 luciferase reporter, at 10 µM, stronger effect = higher value.

Active and inactive are the calls of the source.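 The calls were made as follows, unless noted: active = inhibition at or above 50% at 10 µM; inactive = inhibition below 50%.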

Chain of Muscarinic acetylcholine receptor M4 (Homo sapiens) (P08173 whole entry, looked up): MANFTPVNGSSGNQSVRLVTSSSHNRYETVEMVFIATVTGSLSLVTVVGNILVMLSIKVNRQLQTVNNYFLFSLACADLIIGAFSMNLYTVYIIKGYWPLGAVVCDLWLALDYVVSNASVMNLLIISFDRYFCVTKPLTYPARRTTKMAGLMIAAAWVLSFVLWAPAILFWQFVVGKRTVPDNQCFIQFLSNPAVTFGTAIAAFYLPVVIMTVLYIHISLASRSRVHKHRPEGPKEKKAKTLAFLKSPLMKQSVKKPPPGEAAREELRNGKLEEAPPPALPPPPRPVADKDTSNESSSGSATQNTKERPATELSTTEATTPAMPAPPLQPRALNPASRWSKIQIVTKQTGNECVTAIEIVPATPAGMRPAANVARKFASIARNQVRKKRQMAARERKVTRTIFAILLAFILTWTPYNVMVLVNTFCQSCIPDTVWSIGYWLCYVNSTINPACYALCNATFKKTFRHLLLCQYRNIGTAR
Chain of Voltage-gated potassium channel subunit beta-2 (Rattus norvegicus) (P62483 whole entry, looked up): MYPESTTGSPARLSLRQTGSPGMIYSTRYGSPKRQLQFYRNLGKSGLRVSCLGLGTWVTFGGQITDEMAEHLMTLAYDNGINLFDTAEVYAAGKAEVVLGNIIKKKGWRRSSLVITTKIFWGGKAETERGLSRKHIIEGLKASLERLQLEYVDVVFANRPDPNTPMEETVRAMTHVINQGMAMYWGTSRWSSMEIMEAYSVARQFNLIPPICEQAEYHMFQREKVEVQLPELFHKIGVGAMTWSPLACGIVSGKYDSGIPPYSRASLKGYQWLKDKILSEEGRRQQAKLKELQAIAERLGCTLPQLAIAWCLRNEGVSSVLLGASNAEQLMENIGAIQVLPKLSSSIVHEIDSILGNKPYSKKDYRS

Broadly, the inhibition is the change of the read-out against control, counted positive when it falls. Regarding `CCC(=O)N1CCc2cc(Br)cc(S(=O)(=O)N3CCCCCC3)c21`, the cell count in test [1] was 434. For the same molecule, the inhibition was -3.9% (inactive) in test [1], 13.2% (inactive) in test [3], 7.37% (inactive) in test [7] and 12.3% (inactive) in test [8]. The inhibition of aggregation in test [2] is 34.8% (inactive). Besides, the figures for the nuclei count in test [2] and in test [3] were 65.9% and 99.9%, respectively. Besides, the fluorescence slope is -0.54 (inactive) in test [4] and 0.00616 (inactive) in test [6]. For the same molecule, the NADPH fluorescence slope in test [5] was -5.4e-06 (inactive).

On to `CCOC(=O)N1CCC(NC(=O)c2ccc3c(c2)N(C)CCS3)CC1`, for which the cell count in test [1] turned out to be 368. The inhibition in test [1] is -0.7% (inactive); in test [3], -131% (inactive); in test [7] it was 13% (inactive); in test [8] it was 21.9% (inactive). In addition, the inhibition of aggregation in test [2] is 17.8% (inactive). In addition, the nuclei count in test [2] came out at 113%; in test [3], 126%. The fluorescence slope in test [4] is -0.0303 (active); in test [6], 0.00744 (inactive). Further, the NADPH fluorescence slope in test [5] is 1.7e-06 (inactive).

As to `Cc1ccc(S(=O)(=O)N2CCCC2C(=O)n2nc(C)cc2C)cc1` (stereo not drawn), the cell count in test [1] worked out at 432. Besides, the inhibition in test [1] is -12.3% (inactive); in test [3], 46.7% (inactive); in test [7], 12.5% (inactive); in test [8], 19.1% (inactive). The inhibition of aggregation in test [2] is 15.8% (inactive). Further, the nuclei count in test [2] was 86.2%; in test [3], 93.5%. Besides, the fluorescence slope in test [4] was -0.341 (inactive); in test [6], 0.00537 (inactive). The NADPH fluorescence slope in test [5] is -4.4e-05 (inactive).

Take `O=C(O)CCCC(=O)NCCc1ccncc1`: the cell count in test [1] is 425. Also, the inhibition in test [1] was 8.1% (inactive); in test [3] it was 1.4% (inactive); in test [7], 3.6% (inactive); in test [8] it was 33.4% (inactive). Further, the inhibition of aggregation in test [2] was -3.6% (inactive). In addition, the nuclei count in test [2] and in test [3] was 112% in each case. The fluorescence slope in test [4] was -0.519 (inactive); in test [6], 0.00581 (inactive). Besides, the NADPH fluorescence slope in test [5] was -7e-06 (inactive).

Consider `Cc1csc2nc(CSc3nc4ccccc4o3)c(Br)n12`, for which, in test [1], the cell count is 573. In addition, the inhibition in test [1] is -14.8% (inactive); in test [3], -1.4% (inactive); in test [7], -40% (inactive); in test [8], -122% (inactive). The inhibition of aggregation in test [2] was -9.5% (inactive). In addition, the nuclei count is 98.3% in test [2] and 125% in test [3]. For the same molecule, the fluorescence slope in test [4] is -0.536 (inactive); in test [6], 0.00576 (inactive). For the same molecule, the NADPH fluorescence slope in test [5] was 0.000171 (inactive).

Turning to `COCC(=O)N(Cc1ccc(OC)cc1)Cc1nc2ccccc2c(=O)[nH]1`, in test [1], the cell count was found to be 351. Moreover, the inhibition was 6.5% (inactive) in test [1], -57.4% (inactive) in test [3], 17.3% (inactive) in test [7] and 26.3% (inactive) in test [8]. Also, the inhibition of aggregation in test [2] is -0.1% (inactive). Moreover, the nuclei count in test [2] was 91.9%; in test [3], 117%. Further, the fluorescence slope is -0.572 (inactive) in test [4] and 0.00687 (inactive) in test [6]. Further, in test [5], the NADPH fluorescence slope was -4.4e-05 (inactive).

As to `CS(=O)(=O)N1CCN(C(=O)c2ccc(-c3ccccc3)cc2)CC1`, in test [1], the cell count stood at 481. The inhibition in test [1] was 4% (inactive); in test [3], -287% (inactive); in test [7], 18.4% (inactive); in test [8] it was 22.5% (inactive). Moreover, the inhibition of aggregation in test [2] is -11% (inactive). Also, the nuclei count in test [2] was 108%; in test [3], 128%. Besides, the fluorescence slope in test [4] was -0.541 (inactive); in test [6], 0.00648 (inactive). For the same molecule, the NADPH fluorescence slope in test [5] is -5.8e-05 (inactive).

Turning to `CC(Sc1nnnn1-c1ccccc1)C(=O)Nc1ccc(Cl)cn1` (stereo not drawn), the cell count in test [1] is 570. Also, the inhibition in test [1] was -12.8% (inactive); in test [3] it was -139% (inactive); in test [7], 16% (inactive); in test [8], 19.9% (inactive). Further, in test [2], the inhibition of aggregation was -5.6% (inactive). In addition, the results for the nuclei count in test [2] and in test [3] were 108% and 131%, respectively. Also, the fluorescence slope in test [4] was -0.426 (inactive); in test [6] it was 0.00566 (inactive). Besides, the NADPH fluorescence slope in test [5] was 2.6e-05 (inactive).

Take `CC(c1ccco1)N(C(=O)COc1ccc(Cl)cc1Cl)c1ccccn1` (stereo not drawn): the cell count in test [1] amounted to 720. Also, the inhibition in test [1] was 2.4% (inactive); in test [3] it was -108% (inactive); in test [7], 2.26% (inactive); in test [8], -73.7% (inactive). Moreover, the inhibition of aggregation in test [2] is -4.8% (inactive). Moreover, the figures for the nuclei count in test [2] and in test [3] were 96% and 119%, respectively. Further, the fluorescence slope was -0.466 (inactive) in test [4] and 0.00469 (inactive) in test [6]. Also, the NADPH fluorescence slope in test [5] is -6.4e-05 (inactive).

Turning to `O=c1ccn(Cc2ccccc2Cl)cc1`, the cell count in test [1] worked out at 440. Moreover, the inhibition was 3% (inactive) in test [1], 0.1% (inactive) in test [3], 15.6% (inactive) in test [7] and 14.2% (inactive) in test [8]. Moreover, in test [2], the inhibition of aggregation was 1.3% (inactive). Further, the values for the nuclei count in test [2] and in test [3] were 102% and 131%, respectively. Further, the fluorescence slope was -0.426 (inactive) in test [4] and 0.00507 (inactive) in test [6]. For the same molecule, in test [5], the NADPH fluorescence slope is -4e-05 (inactive).

On to `COC(=O)c1cn(C(=O)OC)c2ccccc12`, for which, in test [1], the cell count was 447. The inhibition in test [1] is -2.7% (inactive); in test [3] it was -17.8% (inactive); in test [7], 13.8% (inactive); in test [8] it was 10.5% (inactive). For the same molecule, the inhibition of aggregation in test [2] was 10.2% (inactive). Besides, the nuclei count in test [2] and in test [3] was 108% each time. Further, the fluorescence slope in test [4] is -0.593 (inactive); in test [6], 0.00446 (inactive). Further, the NADPH fluorescence slope in test [5] is -8.8e-05 (inactive).

Turning to `NC(=O)C1CCN(CC(=O)N2c3ccccc3CCc3ccccc32)CC1`, the cell count in test [1] was 409. Also, the inhibition in test [1] was -16.8% (inactive); in test [3], -20.9% (inactive); in test [7], 15.6% (inactive); in test [8], 23.9% (inactive). In addition, the inhibition of aggregation in test [2] is -2.8% (inactive). Besides, the nuclei count came out at 107% in test [2] and 154% in test [3]. The figures for the fluorescence slope in test [4] and in test [6] were -0.587 (inactive) and 0.00441 (inactive), respectively. Also, the NADPH fluorescence slope in test [5] is -5.7e-05 (inactive).

Consider `COCCNc1nc(C(C)(C)C)nc2c1nnn2Cc1ccccc1Cl`, for which the cell count in test [1] stood at 419. The inhibition in test [1] was 15.8% (inactive); in test [3], 14.6% (inactive); in test [7], -0.805% (inactive); in test [8], 56% (active). In addition, the inhibition of aggregation in test [2] is 1% (inactive). Also, the nuclei count was 106% in test [2] and 111% in test [3]. The fluorescence slope in test [4] was -0.462 (inactive); in test [6], 0.00616 (inactive). For the same molecule, in test [5], the NADPH fluorescence slope was -1.9e-06 (inactive).
